The EternaBench riboswitch data

Tested on: MS2 coat protein
Assay: apparent Kd, MS2 coat protein; higher = weaker binding; RNA-MaP array; FMN 200 µM where present
Summary of the method: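 In 100 mM Tris-HCl pH 7.5, 80 mM KCl, 4 mM MgCl2, BSA, DTT, yeast tRNA and Tween-20, SNAP-549-labelled MS2 coat protein was titrated from 0.7 or 1.5 nM, doubling to 3 µM, over designs transcribed by stalled E. coli RNA polymerase on Illumina sequencing-chip clusters. This was done first without ligand, then with ligand held constant. After green signal was normalised to red-channel RNA signal and control-cluster median Fmax, the apparent Kd was taken as the median of filtered per-cluster binding-curve fits.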

[1] = designed as: OFF switch for flavin mononucleotide, no ligand
[2] = ligand present: flavin mononucleotide, designed as: OFF switch for flavin mononucleotide
[3] = designed as: ON switch for flavin mononucleotide, no ligand
[4] = ligand present: flavin mononucleotide, designed as: ON switch for flavin mononucleotide

| Sequence | apparent Kd [1] [nM] | apparent Kd [2] [nM] | apparent Kd [3] [nM] | apparent Kd [4] [nM] |
| --- | --- | --- | --- | --- |
| GGACGUAAAGAGAAGGGCUACUGGUUGAAACCUGCGGCCUCUGGAACAUGAGGAUCACCCAUGUAGCAGGAUAUCUUUGCAUCA | 180 | 14.7 | – | – |
| AAAAAGUGAGGAUAUGCUGCUCGUCACUUGCGUGAUGAGUAGCAGAAGGCACAUGAGGAUCACCCAUGUGGGAA | 82.6 | 170 | – | – |
| AAGGGACAUGAGGAUCACCCAUGUGAGGAUAUGCUAUGGAAAAUAAAAAAUAAACAUAGCAGAAGGCAUAAAAA | 64.9 | 97 | – | – |
| UGUCAAGCAGGAUAUGCACGUAAUAACAUGAGGAUCACCCAUGUGACCGAUUUAUAUUCUGCAGAAGGGCUUGGUU | 37.8 | 140 | – | – |
| UGCACCAACGAGAAGGCACAGAUCCAGCUCUUGACAUGAGGAUCACCCAUGUGAGGAUAUCGUAGGUGCGAAUUGGGACAAUCU | 11 | 98.2 | – | – |
| GCAGCUAAUGCAGGAUAUCAGCACGUGUAGUGCUGAGAAGGGCACAUGAGGAUCACCCAUGUGAUCAAUUAAUAUUAAUGCUGC | 24.9 | 152 | – | – |
| CUGAUGUGAGGAUAUCGGGCUACGGCCAGGCCGCUAGCAUUCGAGAAGGCACAUGAGGAUCACCCAUGUGAGAA | 25.4 | 39.8 | – | – |
| UGUGAGUUGAUGUUAGAUAGGAGUACAUGAGGAUCACCCAUGUAGGAUAUUCAAAGACGAAGAUAGAAGAAGGACAUAGGUUUC | 21.4 | 18.1 | – | – |
| GUAAAUCAUGUAGGAUAUGCAUGGCGAAGCUACGCAGAAGGACAUGAGGAUCACCCAUGUUAAAGCUACCGAGUUCGGUGGCAA | 133 | 162 | – | – |
| CAGGGUAGAGGAUAUACGUAGGUACAGAUCUGUGUGAUCCUACAUGAGGAUCACCCAUGUAGAAGGCUAGCCUG | 356 | 39.4 | – | – |
| GGCUUAAACACAGGAUAUGGCCUUAGAGUGAGGCCAGAAGGGUGAAGUUCUCAUACAUGAGGAUCACCCAUGUCAAGGAGGCUA | – | – | 857 | 201 |
| UCCGUACUAGGAUAUACAGCAAAAUCAAACAAAUUCCUCAAACAUGAGGAUCACCCAUGUAGAAGGAGUACCAA | 17.4 | 14.7 | – | – |
| GCUGCAUAGGCAGGAUAUGCAAAAGCAGAUGCAAAGCAUCUGCAAUAAACAUGAGGAUCACCCAUGUAGAAGGGCCUGUGCAGU | 20.8 | 19.4 | – | – |
| AUCAGCUCGUCAGGAUAUACGUCACUGCGUCCGCAGUGUGGUAAGAUCACAUGAGGAUCACCCAUGUAGAAGGGACGAGCUGAU | 13.8 | 264 | – | – |
| CGCUAUGACAUAGGAUAUUGAUACAUGAGGAUCACCCAUGUCAACCAUGAAGCUCGAUUUGUUGACAAGAAGGAUGUGGUAGCG | – | – | 165 | 44.7 |
| GGGUACAUCGGAGGAUAUCAUGUAAAUACAUGAGGAUCACCCAUGUCGAUGGAGACAUCUGAGAUUGAGAAGGCCGAUGUACCG | – | – | 19.4 | 6.45 |
| GUUAUUAACAAGAAGGCAUACAUGAGGAUCACCCAUGUUCUACAUGGAUAAUGAGGAUAUUGCUAAUACAUGAGGAUCACCCAG | 72 | 66.9 | – | – |
| UGGACGACCCGAGGAUAUCAAAGGCCCGGGUAAGUUCCUCAGACAUGAGGAUCACCCAUGUUAAAUGAGAAGGCGGGUAGCCGA | 203 | 268 | – | – |
| GCAUUGAUAGCAGGAUAUAUGUUUCCUACAUGAGGAUCACCCAUGUAGGUGAUCAGCCGAGAAAAGUAGAAGGGCUAUCAAUGC | – | – | 15.6 | 14.1 |
| UAUAUAUAGUAAGGAUAUGUAUUUAUUCUAUAAACAGAAGGUACUGACAUGAGGAUCACCCAUGUUUUAGUGUGGGCAUGUAGA | 39.9 | 38.8 | – | – |
| CCUAAACAUGAGGAUCACCCAUGUGAGGAUAUGAUGCGAAUAAAGAAAGAAGAAAGCAUCAGAAGGCACAUAGG | 173 | 270 | – | – |
| UUUACUUACGAAGGAUAUGGUUACAUGAGGAUCACCCAUGUAUGUAUAAUGAUCUAGUAUUUUAACCAGAAGGUCGUGAUUAUU | 39.3 | 64.6 | – | – |
| AACCCUUGAGGAUAUUAAACAAAUCACAUGAGGAUCACCCAUGUGCAUACCUCGUGGCUUUGAGAAGGCAGUCGGG | 34.9 | 39.2 | – | – |
| AAUUCACAUGAGGAUCACCCAUGUCAGGAUAUGGUUUCACGUGUUUCGGUGCUUGAGGCCAGAAGGGACAGCUA | 67 | 98.6 | – | – |
| AAACCACAUGAGGAUCACCCAUGUGAGGAUAUGAUACUAUGUACUUCGGUACAUAGUAUCAGAAGGCAUAUGAA | 24.6 | 25.1 | – | – |
| UGUAUGGACAGAGGAUAUACAGAUAGGAUCUACUAUCAAACAUUCCUGACAUGAGGAUCACCCAUGUAGAAGGCUGUCCAUACU | 21.1 | 79.2 | – | – |
| AAAAAAAAAAGUCAGGAUAUACAAAUUUUUACAUGAGGAUCACCCAUGUUAAAGAAAAAAAAAAAGUAGAAGGGACAAAAAAAAAA | – | – | 25.1 | 14.9 |
| GUAACAUGAGGAUCACCCAUGUAUAGAACACUCAAUAGAUCUGAGGAUAUACUAGAAUUUACGUAGUAGAAGGCAGUGGGUACA | – | – | 64.1 | 33.6 |

| Sequence | apparent Kd [1] [nM] | apparent Kd [2] [nM] | apparent Kd [3] [nM] | apparent Kd [4] [nM] |
| --- | --- | --- | --- | --- |
| GCGUUCUUGUAGAAGGUACAUACAAUAUCUUAUAAACACAUGACACAUGAGGAUCACCCAUGUUGUAAGGAUAUACAUGAACGC | – | – | 6.29 | 7.73 |
| CUGUGACGGUGCGCAAGUGGACGUAGAAGGCUCACAUGAGGAUCACCCAUGUGGGCCUGCGAGUGAGAGGAUAUACGUUCGUGC | 5.28 | 5.56 | – | – |
| CAGGUAGACUGAGGAUAUACAUUAAACAGCUAGUCUAUCUAGCUGCUCACAUGAGGAUCACCCAUGUAGAAGGCAGUCUGCCUG | 26.1 | 75 | – | – |
| ACAUGGAAUACAGGAUAUGUAAGUUUUAAGUAGAUUGGUUAUUACUUUACAACAGAAGGGUAAUACAUGAGGAUCACCCAUGUA | – | – | 19.1 | 16 |
| AAAGGACGAGGAUAUACAUGAGGAUCACCCAUGUAAAAAGCGUAGCAAAAGUGCUUAUGUAGAAGGCGUCCAAA | 21.9 | 59.2 | – | – |
| UAAGUUGAGGAGAAGGGAGCACAUGAGGAUCACCCAUGUGGUUCUUUGUGCUCAGGAUAUCCAUGGAGCUCCGUCGCGUUCCAG | 103 | 19.1 | – | – |
| AACAAUCUAUCUGAGGAUAUCAUGAAAAAAACAUGAGGAUCACCCAUGUGCAGGAAAACUGCAUAUGAGAAGGCAGAUAGAUUGC | – | – | 590 | 26.8 |
| CCUAGUUGGUAAGGAUAUCCUACACUAUUCUGACCCGUGCAAGCUACAUGAGGAUCACCCAUGUAGGAGAAGGUGCGUCAACGU | 6.97 | 6.82 | – | – |
| GAUUACAAGUAAGGAUAUGUAUAUGAAACAUAUACAGAAGGUACAUGAGGAUCACCCAUGUUCUUGCAACGCGAAUAUGUAAUC | 17.2 | 21.6 | – | – |
| GCGCGCUAAGGAUAUACAUGAGGAUCACCCAUGUUGCUCUGAUGAGCGGGUGUAAGCUGUAGAAGGUAGAGCAA | 61.9 | 123 | – | – |
| UUUUUGUGAGGAUAUACGUAGUAGAACAAUAGUACUACUACGUAGAAGGCACAUGAGGAUCACCCAUGUUCCUC | 47.6 | 339 | – | – |
| AUAAUUUUAUAAUUCUAUAUAUUCAGAAGGCAUAACAUGAGGAUCACCCAUGUAAAUUAAUGUUAUGAGGAUAUGAUUCGGUUA | 13.9 | 67.3 | – | – |
| UUUUAACAUGAGGAUCACCCAUGUGAGGAUAUCGAAAUUUAUAUUAAUAUUAUUUAAACGAGAAGGCACAUUUU | 65.2 | 87 | – | – |
| UAGAAGUCAGGAUAUGCUGCUCGUCACUUGCGUGAUGAGUAGCAGAAGGGACAUGAGGAUCACCCAUGUAAAGU | 52.5 | 91 | – | – |
| UAGACACUUACAGGAUAUAGGGCAGAGGGUGCCCUAGAAGGGUGAACAUGAGGAUCACCCAUGUAUGUGUCUGAUUAGAAGGCA | – | – | 36.2 | 69.4 |
| CCUCUACAUGAGGAUCACCCAUGUGAGGAUAUGCGAGGCGCGCCCGAUAGGCGCGCCGGUAGAAGGCAUGUGGU | 23.5 | 50.5 | – | – |
| ACAUGAGGAUCACCCAUGUGUGCAUAGGAUAUUGAGGAUUAGGGAUGUUUUUUUGGAUUUGCCCACAAGAAGGAUGAAAGUGUU | – | – | 10.6 | 10.5 |
| CUGGUUGUCGUAGGAUAUGUAGGAUAUUCCUACAUGAGGAUCACCCAUGUUCGCAUGGAAGAAGGACAGAAGGACGAUGACCAA | – | – | 1160 | 8.77 |
| CAGUACUGAGGAUAUACAUGAGGAUCACCCAUGUAAAAAACCUACGAAAGUAGGACAUGUAGAAGGCAGUACUG | 24.2 | 76.7 | – | – |
| UUGUUCCAUGUAGGAUAUGCAUAUUCUUAUUAUGCAGAAGGACAUGAGGAUCACCCAUGUAUGUUAUUAUUAUAUGUUACAUGU | 72.3 | 392 | – | – |
| UCCUAACCGUAGAAGGGUGACAUGAGGAUCACCCAUGUGCAGCAGCCGUGAACGGCCAUGCUGCCACAGGAUAUACGGAGGAGU | – | – | 26.1 | 55 |
| GACUUGCGCACAGGAUAUCCACAGAGCGGACGUGGAGAAGGGUGACAUGAGGAUCACCCAUGUACGUAAGUCUGGAUCACUUCC | – | – | 29.4 | 26.1 |
| ACAUGAGGAUCACCCAUGUUCGUCGCGUUGUGUCGCGAGUCUGAGGAUAUCGAGGUGGGUUUUGUUGAGAAGGCGGGCCCGUGU | – | – | 129 | 151 |
| UAUUAGUAAGGAUAUCCUUGCAUGGACGAAAGUCCAUGCAAGGAGAAGGUACAUGAGGAUCACCCAUGUUCAUU | 17.2 | 17.9 | – | – |
| GUGGUCAGACAUGAGGAUCACCCAUGUGGAAUAAAUAAGGAACAGGAUAUGGAAUAUAGGAUAUACCAGAAGGGUUGGUUGGUG | – | – | 72.3 | 82.4 |
| ACAUGCAUAGCGAUAUGAUCGAGAGAUCAUGUCGCUUAAAAUAGAAGGACAUGAGGAUCACCCAUGUAGGAUAUGGGAGCAUGA | – | – | 25.8 | 11.7 |
| GUAGCAUACGGAGGAUAUUCAUACCGGAAACGGACAUGAGGAUCACCCAUGUGGCGAAAGCCUUGGAAGAAGGCCGUAUGCUAC | – | – | 3.96 | 3.55 |
